Results from ChEMBL document CHEMBL2163200, “Synthesis, biological evaluation, and structure-activity relationships of novel substituted N-phenyl ureidobenzenesulfonate derivatives blocking cell cycle progression in S-phase and inducing DNA double-strand breaks” (J Med Chem, 2012).
The source made the active and inactive calls. The calls are words filed in the database; no cut-off is given here.

Columns and labels:
Jurkat [1] = experiment: Cell cycle arrest in human Jurkat E6-1 cells assessed as accumulation at G0/G1 phase at 43 uM after 24 hrs by FACS flow cytometry; assay type: functional
Procedure, shortened: (§1)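 Jurkat E6 cells cultured in RPMI 1640 with 10% FBS at 37 °C, 5% CO2. Compounds serially diluted in medium, starting 50% above the M21 IC50. 4.0 × 10^5 cells were exposed for 24 h. Cells were washed with PBS, chicken red blood cells added as internal standard, and fixed in ice-cold EtOH. After 1 h on ice in PBS with 1 μg/mL DAPI, phase distribution was read by flow cytometry. DMSO-treated cells served as control.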

Jurkat [2] = experiment: Cell cycle arrest in human Jurkat E6-1 cells assessed as accumulation at S phase at 43 uM after 24 hrs by FACS flow cytometry; assay type: functional
Procedure, shortened: (§2)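 Jurkat E6 T-lymphoblasts in RPMI 1640 with 10% FBS, 37 °C, 5% CO2. […] Chicken red blood cells were added as internal standard. Cells were fixed in ice-cold EtOH and stained with 1 μg/mL DAPI on ice for 1 h before flow cytometry of phase distribution. Vehicle control was 0.5% DMSO.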

Jurkat [3] = experiment: Cell cycle arrest in human Jurkat E6-1 cells assessed as accumulation at G2/M phase at 43 uM after 24 hrs by FACS flow cytometry; assay type: functional
Procedure, shortened: (§3)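 Jurkat E6 cells grown in RPMI 1640 with 10% FBS at 37 °C, 5% CO2. Compounds were serially diluted in medium starting 50% above the M21 IC50. 4.0 × 10^5 cells were exposed for 24 h, then washed and spiked with chicken red blood cells as internal standard. Cells were fixed in ice-cold ethanol, stained with 1 μg/mL DAPI on ice for 1 h, and phase distribution was read by flow cytometry. The control was 0.5% DMSO.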

HT-29 = experiment: Cytotoxicity against human HT-29 cells after 48 hrs by SRB assay; assay type: functional, cell-based; conditions: HT-29, 48 h
Procedure, shortened: (§4)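 NCI sulforhodamine B protocol. Cells were grown in high-glucose DMEM with 5% FBS and seeded per well at 4 × 10^3 (HT-29), 3.5 × 10^3 (M21) or 3 × 10^3 (MCF-7), then allowed 24 h to attach. Serial dilutions from 200 μM to 780 nM final were applied in DMSO <0.5% for 48 h. Cells were fixed with cold TCA (10% final) and stained with SRB, with absorbance read at 530–568 nm. Growth inhibition was computed against day-0 plates, giving the 50% inhibitory concentration. At least two experiments in triplicate, CV <10%.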

M21 [4] = experiment: Cytotoxicity against human M21 cells after 48 hrs by SRB assay; assay type: functional, cell-based; conditions: M21, 48 h; procedure, shortened: as §4
MCF7 = experiment: Cytotoxicity against human MCF7 cells after 48 hrs by SRB assay; assay type: functional, cell-based; conditions: MCF7, 48 h; procedure, shortened: as §4
Jurkat [5] = experiment: Cell cycle arrest in human Jurkat E6-1 cells assessed as accumulation at S phase at 19 uM after 24 hrs by FACS flow cytometry; assay type: functional; procedure, shortened: as §3
Jurkat [6] = experiment: Cell cycle arrest in human Jurkat E6-1 cells assessed as accumulation at G2/M phase at 19 uM after 24 hrs by FACS flow cytometry; assay type: functional; procedure, shortened: as §3
Jurkat [7] = experiment: Cell cycle arrest in human Jurkat E6-1 cells assessed as accumulation at G0/G1 phase at 19 uM after 24 hrs by FACS flow cytometry; assay type: functional; procedure, shortened: as §1
Jurkat [8] = experiment: Cell cycle arrest in human Jurkat E6-1 cells assessed as accumulation at G0/G1 phase at 3.5 uM after 24 hrs by FACS flow cytometry; assay type: functional; procedure, shortened: as §1
Jurkat [9] = experiment: Cell cycle arrest in human Jurkat E6-1 cells assessed as accumulation at S phase at 3.5 uM after 24 hrs by FACS flow cytometry; assay type: functional; procedure, shortened: as §2
Jurkat [10] = experiment: Cell cycle arrest in human Jurkat E6-1 cells assessed as accumulation at G2/M phase at 3.5 uM after 24 hrs by FACS flow cytometry; assay type: functional; procedure, shortened: as §3
Jurkat [11] = experiment: Cell cycle arrest in human Jurkat E6-1 cells assessed as accumulation at G0/G1 phase at 2.2 uM after 24 hrs by FACS flow cytometry; assay type: functional; procedure, shortened: as §1
Jurkat [12] = experiment: Cell cycle arrest in human Jurkat E6-1 cells assessed as accumulation at S phase at 2.2 uM after 24 hrs by FACS flow cytometry; assay type: functional; procedure, shortened: as §3
Jurkat [13] = experiment: Cell cycle arrest in human Jurkat E6-1 cells assessed as accumulation at G2/M phase at 2.2 uM after 24 hrs by FACS flow cytometry; assay type: functional; procedure, shortened: as §3
M21 [14] = experiment: Induction of DNA damage response in human M21 cells assessed as phosphorylation of H2AX into gammaH2AX at IC50 after 24 hrs by DAPI staining-based immunofluorescence assay; assay type: functional, cell-based
Procedure, shortened: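 M21 cells (1 × 10^5) on fibronectin-coated coverslips, grown 24 h, then exposed to agent for 24 h at 37 °C; 0.5% DMSO control. Fixed with 3.7% formaldehyde and permeabilized with 0.1% saponin/3% BSA. Probed with mouse anti-H2AX pS139 antibody for 2 h at room temperature. Nuclei counterstained with DAPI; nuclear γH2AX foci viewed by epifluorescence microscopy.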

HT-1080 = experiment: Antitumor activity against human HT1080 cells xenografted in chicken chorioallantoic membrane assessed as inhibition of tumor growth at 30 ug per egg, iv administered on day 11 measured on day 17 by CAM assay; assay type: functional
Procedure, shortened: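 HT-1080 fibrosarcoma cells (3.5 × 105/egg) were applied onto freshly exposed CAM of fertilized chicken eggs. On day 11, drug from a DMSO stock was diluted in Cremophor EL/99% ethanol/PBS (1/1/14 v/v) and 100 μL was injected into a vein under the CAM. Groups of 10–12 eggs were kept to day 17, embryos were euthanized at 4 °C for ≥4 h, and tumor wet weight was recorded.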

[15] = Toxicity in fertilized chicken embryo assessed as mortality rate at 30 ug per egg, iv administered on day 11 measured on day 17 by CAM assay; assay type: organism-based, Gallus gallus; conditions: in vivo, read-out: Activity
Procedure, shortened: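 Fertilized chicken eggs grafted on the CAM with HT-1080 cells (3.5 × 105/egg) received a 100 μL intravenous injection under the CAM on day 11. The drug was diluted in Cremophor EL/99% ethanol/PBS (1/1/14 v/v). Groups held 10–12 eggs and were incubated until day 17, when dead embryos and signs of toxicity were counted per group.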

Jurkat [16] = experiment: Cell cycle arrest in human Jurkat E6-1 cells assessed as accumulation at S phase at 23 uM after 24 hrs by FACS flow cytometry; assay type: functional; procedure, shortened: as §3
Jurkat [17] = experiment: Cell cycle arrest in human Jurkat E6-1 cells assessed as accumulation at G2/M phase at 23 uM after 24 hrs by FACS flow cytometry; assay type: functional; procedure, shortened: as §3
Jurkat [18] = experiment: Cell cycle arrest in human Jurkat E6-1 cells assessed as accumulation at G0/G1 phase at 23 uM after 24 hrs by FACS flow cytometry; assay type: functional; procedure, shortened: as §1
Jurkat [19] = experiment: Cell cycle arrest in human Jurkat E6-1 cells assessed as accumulation at G0/G1 phase at 74 uM after 24 hrs by FACS flow cytometry; assay type: functional; procedure, shortened: as §1
Jurkat [20] = experiment: Cell cycle arrest in human Jurkat E6-1 cells assessed as accumulation at S phase at 74 uM after 24 hrs by FACS flow cytometry; assay type: functional; procedure, shortened: as §2
Jurkat [21] = experiment: Cell cycle arrest in human Jurkat E6-1 cells assessed as accumulation at G2/M phase at 74 uM after 24 hrs by FACS flow cytometry; assay type: functional; procedure, shortened: as §3
Jurkat [22] = experiment: Cell cycle arrest in human Jurkat E6-1 cells assessed as accumulation at G0/G1 phase at 0.60 uM after 24 hrs by FACS flow cytometry; assay type: functional; procedure, shortened: as §1
Jurkat [23] = experiment: Cell cycle arrest in human Jurkat E6-1 cells assessed as accumulation at S phase at 0.60 uM after 24 hrs by FACS flow cytometry; assay type: functional; procedure, shortened: as §3
Jurkat [24] = experiment: Cell cycle arrest in human Jurkat E6-1 cells assessed as accumulation at G2/M phase at 0.60 uM after 24 hrs by FACS flow cytometry; assay type: functional; procedure, shortened: as §1

SMILES: CCNC(=O)Nc1cccc(S(=O)(=O)Nc2ccccc2CC)c1
- Activity (Jurkat [1]): 40%
- Activity (Jurkat [2]): 41%
- Activity (Jurkat [3]): 19%
- IC50 (HT-29): 15 µM
- IC50 (M21 [4]): > 100 µM
- IC50 (MCF7): 48 µM

SMILES: CCc1ccccc1OS(=O)(=O)c1cccc(NC(=O)NCCCCl)c1
- Activity (Jurkat [5]): 38%
- Activity (Jurkat [6]): 17%
- IC50 (M21 [4]): 24 µM
- Activity (Jurkat [7]): 45%

SMILES: CCNC(=O)Nc1ccc(S(=O)(=O)Oc2ccc(O)cc2)cc1
- Activity (Jurkat [8]): 21%
- Activity (Jurkat [9]): 63%
- Activity (Jurkat [10]): 16%
- IC50 (HT-29): 12 µM
- IC50 (M21 [4]): 4.3 µM
- IC50 (MCF7): 8 µM

SMILES: CCNC(=O)Nc1ccc(S(=O)(=O)Oc2ccccc2CC)cc1
- Activity (Jurkat [11]): 11%
- Activity (Jurkat [12]): 75%
- Activity (Jurkat [13]): 14%
- Activity (M21 [14]): Active
- TGI (HT-1080): 45%
- mortality at 6 days [15]: 9%
- IC50 (HT-29): 12 µM
- IC50 (M21 [4]): 2.5 µM
- IC50 (MCF7): 3.4 µM

SMILES: CCCc1ccccc1OS(=O)(=O)c1cccc(NC(=O)NCC)c1
- Activity (Jurkat [16]): 44%
- Activity (Jurkat [17]): 10%
- IC50 (M21 [4]): 25 µM
- Activity (Jurkat [18]): 46%

SMILES: Cc1ccc(OS(=O)(=O)c2ccc(NC(=O)NCCCl)cc2)cc1
- Activity (Jurkat [5]): 57%
- Activity (Jurkat [6]): 11%
- IC50 (HT-29): 30 µM
- IC50 (M21 [4]): 21 µM
- IC50 (MCF7): 33 µM
- Activity (Jurkat [7]): 32%

SMILES: CCNC(=O)Nc1cccc(S(=O)(=O)Nc2ccccc2C)c1
- Activity (Jurkat [19]): 46%
- Activity (Jurkat [20]): 34%
- Activity (Jurkat [21]): 20%
- IC50 (HT-29): 102 µM
- IC50 (M21 [4]): 131 µM
- IC50 (MCF7): 108 µM

SMILES: CCc1ccccc1OS(=O)(=O)c1cccc(NC(=O)NCCCl)c1
- IC50 (HT-29): 4.3 µM
- IC50 (M21 [4]): 4.8 µM
- IC50 (MCF7): 5.3 µM

SMILES: CN(C)c1ccc(OS(=O)(=O)c2ccc(NC(=O)NCCCl)cc2)cc1
- Activity (Jurkat [16]): 40%
- Activity (Jurkat [17]): 9%
- IC50 (HT-29): 39 µM
- IC50 (M21 [4]): 43 µM
- IC50 (MCF7): 58 µM
- Activity (Jurkat [18]): 51%

SMILES: CCCc1ccccc1OS(=O)(=O)c1ccc(NC(=O)NCC)cc1
- Activity (Jurkat [22]): 12%
- Activity (Jurkat [23]): 81%
- Activity (Jurkat [24]): 7%
- Activity (M21 [14]): Active
- TGI (HT-1080): 65%
- mortality at 6 days [15]: 10%
- IC50 (HT-29): 2.4 µM
- IC50 (M21 [4]): 0.8 µM
- IC50 (MCF7): 1.3 µM
